Screens: PubChem, several laboratories
Hits are enriched below; roughly 1.4% of the tested compounds scored in any of these assays.
TNAP inh hi DEA: inhibitors of human TNAP at high phosphate acceptor concentration; purified TNAP, CDP-star luminescence, 1 M DEA; inhibition, % at 20 µM; 200,000 tested, 0.03% active;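 active means over 50% inhibition of tissue-nonspecific alkaline phosphatase at 20 µM in the single-dose screen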;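 further: plate controls were DMSO wells for no effect and EDTA-quenched wells as full inhibition for full effect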
CHT inh: inhibitors of human choline transporter CHT; 310,000 tested, 0.86% active; AID 488975; B-score at 10 µM; CHT-expressing cells, membrane potential dye, choline response; stronger effect = lower value;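 active means B-score over 3 SD under the library average, and starting fluorescence ratio not unusually high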;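 further: choline stimulus applied at its EC90 after an EC20 pre-addition; B-score computed on integrated fluorescence ratio after choline addition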
ABCB6 inh MLPCN: blocks the human ABCB6 transporter | K562-ABCB6 porphyrin accumulation, flow cytometry, 1 h; stronger effect = lower value | fluorescence ratio to DMSO, % at 10 µM | 360,000 tested, 0.19% active;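 active means fluorescence ratio to DMSO below 75%, the collection mean minus 3 SD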;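 further: signal is porphyrin accumulated inside mitochondria; 100% equals median channel fluorescence of DMSO control wells; lower ratio means ABCB6 inhibition with less porphyrin fluorescence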
Target sequence (Q9NP58 whole entry, looked up): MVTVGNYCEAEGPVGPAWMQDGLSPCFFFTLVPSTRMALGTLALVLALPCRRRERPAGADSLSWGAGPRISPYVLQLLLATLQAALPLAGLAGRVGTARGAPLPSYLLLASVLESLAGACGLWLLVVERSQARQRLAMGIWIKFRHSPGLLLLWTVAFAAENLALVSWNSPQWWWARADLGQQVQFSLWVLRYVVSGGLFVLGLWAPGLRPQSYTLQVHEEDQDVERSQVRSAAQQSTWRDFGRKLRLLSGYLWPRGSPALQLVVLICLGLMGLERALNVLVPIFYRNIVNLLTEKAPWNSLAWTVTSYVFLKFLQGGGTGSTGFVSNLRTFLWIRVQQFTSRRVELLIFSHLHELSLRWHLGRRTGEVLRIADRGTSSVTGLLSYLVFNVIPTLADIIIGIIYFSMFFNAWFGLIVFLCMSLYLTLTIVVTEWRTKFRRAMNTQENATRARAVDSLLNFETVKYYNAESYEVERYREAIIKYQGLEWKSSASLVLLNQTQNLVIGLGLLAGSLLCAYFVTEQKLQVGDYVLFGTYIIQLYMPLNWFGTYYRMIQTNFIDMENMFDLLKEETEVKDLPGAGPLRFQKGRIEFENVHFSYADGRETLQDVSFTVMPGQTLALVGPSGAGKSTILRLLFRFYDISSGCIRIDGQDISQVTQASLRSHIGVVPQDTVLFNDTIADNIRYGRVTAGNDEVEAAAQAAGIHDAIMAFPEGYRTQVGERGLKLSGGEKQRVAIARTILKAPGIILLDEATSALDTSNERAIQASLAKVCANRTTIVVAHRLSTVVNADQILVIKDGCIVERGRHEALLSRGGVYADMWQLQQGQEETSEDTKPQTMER
TNAP inh no acc: TNAP (human) inhibition, acceptor-free conditions; P05186; purified TNAP, CDP-star luminescence, 30 min; inhibition, % at 20 µM; 200,000 tested, 0.26% active; AID 1012;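 active means tissue-nonspecific alkaline phosphatase inhibition above about 50% at 20 µM in the single-dose screen, limit read from the data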;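 further: 0% = DMSO negative control and 100% = EDTA positive control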
CHT PAM: allosteric activators of human choline transporter CHT. Q9GZV3. CHT-expressing cells, membrane potential dye, choline EC20; stronger effect = higher value; LV-AA mutant CHT in HEK293 cells. B-score at 10 µM. 310,000 tested, 0.49% active. AID 488977;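 active means initial fluorescence not abnormally high and integrated response B-score, plate-corrected, over 3 SD above library mean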
TNAP act hiacc: TNAP (human) activation, high acceptor | P05186 | purified TNAP, CDP-star luminescence, 1 M DEA, 30 min; stronger effect = higher value; 0 = EDTA background, 1 = DMSO-only activity | activation factor at 20 µM | 200,000 tested, under 10 active;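 active means activation factor at least 2 at 20 µM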
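system = human TNAP | amount = enzyme diluted 1/800 final | reagent = 100 µM CDP-star substrate | signal = luminescent substrate turnover signal | dosing = one dose, 20 µM | benchmarks = EDTA negative control, DMSO positive control | measure = activation factor | timing = 30 min reaction, room temperature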
CHT activ conf: confirmation of human choline transporter (CHT) activators; AID 504833; activation, % at 10 µM; 2,500 tested, 91% active; shares compounds with CHT PAM; CHT-expressing cells, membrane potential dye fluorescence (FDSS); % of choline EC20–EC90 response window; HEK293 expressing CHT LV-AA mutant; choline added at its EC20;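 active means primary screen active, with duplicate mean activation above negative control mean plus 3 SD, cut at about 11% in these data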
HEK293 MP dye: activity in parental HEK293 cells lacking CHT; membrane potential dye fluorescence (FDSS); measured after EC20 choline addition; 2,500 tested, 62% active; shares compounds with CHT PAM; ratio readout change at 10 µM, hits read low;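 active means duplicate-averaged ratio beyond 3 SD from buffer wells, up or down, though filed actives are nearly all decreases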
* marks the source's active call; other numbers are inactive results.

For c1cncc(-c2cn(C[C@H]3CC[C@@H]([C@@H]4CC[C@H](Cn5cc(-c6cccnc6)nn5)O4)O3)nn2)c1 the results were CHT inh inactive, ABCB6 inh MLPCN 100 and CHT PAM inactive.
Screening CCN(CC)CCCNC(=O)c1cc(-c2ccc(O)cc2)on1 returned TNAP inh hi DEA -1, CHT inh inactive, ABCB6 inh MLPCN 97, TNAP inh no acc -8, CHT PAM inactive and TNAP act hiacc 1.
Cc1ccn2cc(-c3cccc([N+](=O)[O-])c3)nc2c1 was read as TNAP inh hi DEA -6, CHT inh inactive, ABCB6 inh MLPCN 93, TNAP inh no acc -3, CHT PAM inactive, TNAP act hiacc 1.1, CHT activ conf 39* and HEK293 MP dye -46*.
Screening COc1cc(C(=O)NCCC2=CCCCC2)cc(OC)c1OC returned TNAP inh hi DEA -4, CHT inh inactive, ABCB6 inh MLPCN 101, TNAP inh no acc -9, CHT PAM inactive and TNAP act hiacc 1.
Screening O=C(NCC(=O)N(CCc1ccccc1)C(C(=O)NC1CCCC1)c1cccnc1)c1ccco1 (configuration not stated) returned TNAP inh hi DEA -4, CHT inh inactive, ABCB6 inh MLPCN 86, TNAP inh no acc 2, CHT PAM inactive and TNAP act hiacc 1.
CC1CCC(NC(=O)CCCn2sc3ccccc3c2=O)CC1 (configuration not stated) was read as CHT inh inactive, ABCB6 inh MLPCN 98, CHT PAM 8.7*, CHT activ conf 27* and HEK293 MP dye inactive.
For O=C(c1ccccn1)N(Cc1ccco1)C1(C(=O)Nc2ccc(Br)cc2)CCCCC1 the results were ABCB6 inh MLPCN 99.
Screening CC(=O)c1ccc(NC(=O)Nc2ccncc2)cc1 returned TNAP inh hi DEA -4, CHT inh inactive, ABCB6 inh MLPCN 96, TNAP inh no acc -7, CHT PAM inactive, TNAP act hiacc 1, CHT activ conf 34* and HEK293 MP dye -38*.
CCN1CCN(c2nc(-c3cccs3)nc3ccccc23)CC1 was read as TNAP inh hi DEA -3, CHT inh inactive, ABCB6 inh MLPCN 99, TNAP inh no acc -23, CHT PAM 7.1*, TNAP act hiacc 1, CHT activ conf 43* and HEK293 MP dye -40*.
`CC(C)(C)C(=O)O/N=C(\N)Cc1ccc(-c2csnn2)cc1` gave CHT inh inactive, ABCB6 inh MLPCN 96 and CHT PAM inactive.
`COc1ccc2nc(C)cc(N3CCOCC3)c2c1` gave TNAP inh hi DEA -1, CHT inh inactive, ABCB6 inh MLPCN 88, TNAP inh no acc -6, CHT PAM inactive, TNAP act hiacc 1, CHT activ conf 68* and HEK293 MP dye -81*.
For NC(COCc1ccccc1)c1csc(Nc2ccccn2)n1 (configuration not stated) the results were ABCB6 inh MLPCN 101.
c1ccc(C[n+]2csc3ccccc32)cc1 was read as TNAP inh hi DEA -5, CHT inh inactive, ABCB6 inh MLPCN 109, TNAP inh no acc 14, CHT PAM inactive and TNAP act hiacc 1.1.
For CCc1ccc(C(C)NC(=S)NCc2ccc(F)cc2)cc1 (configuration not stated) the results were CHT inh inactive, ABCB6 inh MLPCN 93 and CHT PAM inactive.
Cc1cc[n+](CC(=O)c2ccccc2)c2ccccc12 was read as TNAP inh hi DEA 2, CHT inh inactive, ABCB6 inh MLPCN 99, TNAP inh no acc -3, CHT PAM 6.6*, TNAP act hiacc 1, CHT activ conf 34* and HEK293 MP dye -36*.
`CCOc1ccc(-c2nnc(-c3cccnc3)o2)cc1OCC` gave TNAP inh hi DEA -6, CHT inh inactive, ABCB6 inh MLPCN 96, TNAP inh no acc -1, CHT PAM inactive, TNAP act hiacc 1.1, CHT activ conf 32* and HEK293 MP dye -27*.
Screening COC(=O)C1N[C@@H]([C@@H](NC(=O)COc2ccccc2)C(=O)Nc2ccc(OC)cc2)SC1(C)C (some centres not stated) returned CHT inh inactive, ABCB6 inh MLPCN 95 and CHT PAM inactive.
CC1Cc2ccccc2N1C(=O)COC(=O)Cc1ccc(F)cc1 (configuration not stated) was read as CHT inh inactive, ABCB6 inh MLPCN 92 and CHT PAM inactive.
C[C@H](CO)N1C[C@H](C)[C@@H](CN(C)S(=O)(=O)c2cccs2)Oc2ccc(NS(=O)(=O)c3ccccc3)cc2C1=O was read as ABCB6 inh MLPCN 98.
Cc1ccc(OCc2nc(C#N)c(N3CCN(Cc4ccccc4)CC3)o2)cc1 was read as TNAP inh hi DEA -7, CHT inh inactive, ABCB6 inh MLPCN 91, TNAP inh no acc -16, CHT PAM 11*, TNAP act hiacc 1.1, CHT activ conf 33* and HEK293 MP dye inactive.
Screening C[n+]1ccccc1/C=C/c1ccc(F)c(F)c1 returned CHT inh inactive, ABCB6 inh MLPCN 96, CHT PAM 8.3*, CHT activ conf 58* and HEK293 MP dye -65*.
Screening CCc1ccc(S(=O)(=O)N2CCN(C(=O)C3CCN(C(C)=O)CC3)CC2)cc1 returned CHT inh inactive, ABCB6 inh MLPCN 96 and CHT PAM inactive.
For Cc1nc(N=C(N)N)nc2ccccc12 the results were TNAP inh hi DEA -5, CHT inh inactive, ABCB6 inh MLPCN 103, TNAP inh no acc -3, CHT PAM 8.1*, TNAP act hiacc 1, CHT activ conf 67* and HEK293 MP dye -60*.
`Cc1cc(N2CCN(C3CCCC3)CC2)n2c(nc3ccccc32)c1C#N` gave TNAP inh hi DEA -6, CHT inh inactive, ABCB6 inh MLPCN 100, TNAP inh no acc -45, CHT PAM 7.1*, TNAP act hiacc 1.1, CHT activ conf 3 and HEK293 MP dye inactive.
For CCCC(C(=O)NC1CCCCC1)N(Cc1ccco1)C(=O)CNS(=O)(=O)c1ccccc1 (configuration not stated) the results were TNAP inh hi DEA -6, CHT inh inactive, ABCB6 inh MLPCN 90, TNAP inh no acc -10, CHT PAM 8.4*, TNAP act hiacc 1.1, CHT activ conf 33* and HEK293 MP dye inactive.
N#CC1=C(N)Oc2n[nH]c(-c3cccs3)c2C1C1CCCCC1 (configuration not stated) was read as TNAP inh hi DEA -2, CHT inh inactive, ABCB6 inh MLPCN 87, TNAP inh no acc 23, CHT PAM inactive and TNAP act hiacc 1.
